Test results as given in ChEMBL document CHEMBL4689842, “EUbOPEN Chemogenomics Library wave 1” (2021).

System: U2OS
Assay: Multiplex assay against U2OS
Type: toxicity, cell-based
Conditions: human
How it was run: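 Four dyes were applied at seeding to live cells: Hoechst33342, BioTracker Green Microtubule Cytoskeleton Dye, MitoTracker Red and Annexin V Alexa Fluor 680. Imaging after compound addition used a CQ1 microscope at 37°C and 5% CO2. CellPathfinder machine-learning gating then sorted cells into Hoechst high-intensity objects or normal cells, normal cells into healthy, pyknosed or fragmented nuclei, and pyknosed cells into mitotic or apoptotic, with tubulin, mitochondrial-mass and membrane-permeability phenotypes given as per cents of healthy-nucleus cells.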

[1] = 12 h, 1 µM, compound concentration 1 uM, replicate 1
[2] = 12 h, 1 µM, compound concentration 1 uM, replicate 2
[3] = 12 h, 10 µM, compound concentration 10 uM, replicate 1
[4] = 12 h, 10 µM, compound concentration 10 uM, replicate 2
[5] = 24 h, 1 µM, compound concentration 1 uM, replicate 1
[6] = 24 h, 1 µM, compound concentration 1 uM, replicate 2
[7] = 24 h, 10 µM, compound concentration 10 uM, replicate 1
[8] = 24 h, 10 µM, compound concentration 10 uM, replicate 2
[9] = 48 h, 1 µM, compound concentration 1 uM, replicate 1
[10] = 48 h, 1 µM, compound concentration 1 uM, replicate 2
[11] = 48 h, 10 µM, compound concentration 10 uM, replicate 1
[12] = 48 h, 10 µM, compound concentration 10 uM, replicate 2

Cl.N#Cc1ccc2[nH]cc(CCCCN3CCN(c4ccc5oc(C(N)=O)cc5c4)CC3)c2c1 [VILAZODONE HYDROCHLORIDE]
Population Apoptotic (%) [1]: 42% | Population Fragmented Nuclei (%) [1]: 17% | Population Healthy Nuclei (%) [1]: 65% | Population Hoechst High Intensity Objects (%) [1]: 9% | Population Membrane Permeable-Phenotype (%) [1]: 4% | Population Mitochondria Different-Phenotype (%) [1]: 28% | Population Mitotic Cells (%) [1]: 57% | Population Normal (%) [1]: 90% | Population Pyknosed Nuclei (%) [1]: 17% | Population Tubulin-Different-Phenotype (%) [1]: 29% | Total Cell Count [1]: 129 | Population Apoptotic (%) [2]: 27% | Population Fragmented Nuclei (%) [2]: 14% | Population Healthy Nuclei (%) [2]: 70% | Population Hoechst High Intensity Objects (%) [2]: 2% | Population Membrane Permeable-Phenotype (%) [2]: 6% | Population Mitochondria Different-Phenotype (%) [2]: 30% | Population Mitotic Cells (%) [2]: 72% | Population Normal (%) [2]: 97% | Population Pyknosed Nuclei (%) [2]: 15% | Population Tubulin-Different-Phenotype (%) [2]: 18% | Total Cell Count [2]: 50 | Population Apoptotic (%) [3]: 39% | Population Fragmented Nuclei (%) [3]: 29% | Population Healthy Nuclei (%) [3]: 12% | Population Hoechst High Intensity Objects (%) [3]: 18% | Population Membrane Permeable-Phenotype (%) [3]: 42% | Population Mitochondria Different-Phenotype (%) [3]: 89% | Population Mitotic Cells (%) [3]: 60% | Population Normal (%) [3]: 81% | Population Pyknosed Nuclei (%) [3]: 58% | Population Tubulin-Different-Phenotype (%) [3]: 100% | Total Cell Count [3]: 120 | Population Apoptotic (%) [4]: 67% | Population Fragmented Nuclei (%) [4]: 20% | Population Healthy Nuclei (%) [4]: 14% | Population Hoechst High Intensity Objects (%) [4]: 10% | Population Membrane Permeable-Phenotype (%) [4]: 38% | Population Mitochondria Different-Phenotype (%) [4]: 46% | Population Mitotic Cells (%) [4]: 32% | Population Normal (%) [4]: 89% | Population Pyknosed Nuclei (%) [4]: 64% | Population Tubulin-Different-Phenotype (%) [4]: 92% | Total Cell Count [4]: 72 | Population Apoptotic (%) [5]: 56% | Population Fragmented Nuclei (%) [5]: 16% | Population Healthy Nuclei (%) [5]: 71% | Population Hoechst High Intensity Objects (%) [5]: 7% | Population Membrane Permeable-Phenotype (%) [5]: 2% | Population Mitochondria Different-Phenotype (%) [5]: 26% | Population Mitotic Cells (%) [5]: 43% | Population Normal (%) [5]: 92% | Population Pyknosed Nuclei (%) [5]: 12% | Population Tubulin-Different-Phenotype (%) [5]: 21% | Total Cell Count [5]: 120 | Population Apoptotic (%) [6]: 60% | Population Fragmented Nuclei (%) [6]: 15% | Population Healthy Nuclei (%) [6]: 78% | Population Hoechst High Intensity Objects (%) [6]: 1% | Population Membrane Permeable-Phenotype (%) [6]: 3% | Population Mitochondria Different-Phenotype (%) [6]: 19% | Population Mitotic Cells (%) [6]: 40% | Population Normal (%) [6]: 98% | Population Pyknosed Nuclei (%) [6]: 6% | Population Tubulin-Different-Phenotype (%) [6]: 18% | Total Cell Count [6]: 54 | Population Apoptotic (%) [7]: 61% | Population Fragmented Nuclei (%) [7]: 26% | Population Membrane Permeable-Phenotype (%) [7]: 53% | Population Mitochondria Different-Phenotype (%) [7]: 86% | Population Mitotic Cells (%) [7]: 38% | Population Pyknosed Nuclei (%) [7]: 64% | Population Tubulin-Different-Phenotype (%) [7]: 93% | Total Cell Count [7]: 135 | Population Apoptotic (%) [8]: 75% | Population Fragmented Nuclei (%) [8]: 31% | Population Healthy Nuclei (%) [8]: 9% | Population Hoechst High Intensity Objects (%) [8]: 18% | Population Membrane Permeable-Phenotype (%) [8]: 30% | Population Mitochondria Different-Phenotype (%) [8]: 90% | Population Mitotic Cells (%) [8]: 24% | Population Normal (%) [8]: 81% | Population Pyknosed Nuclei (%) [8]: 59% | Population Tubulin-Different-Phenotype (%) [8]: 90% | Total Cell Count [8]: 79 | Population Apoptotic (%) [9]: 38% | Population Fragmented Nuclei (%) [9]: 10% | Population Healthy Nuclei (%) [9]: 76% | Population Hoechst High Intensity Objects (%) [9]: 6% | Population Membrane Permeable-Phenotype (%) [9]: 8% | Population Mitochondria Different-Phenotype (%) [9]: 10% | Population Mitotic Cells (%) [9]: 61% | Population Normal (%) [9]: 93% | Population Pyknosed Nuclei (%) [9]: 12% | Population Tubulin-Different-Phenotype (%) [9]: 16% | Total Cell Count [9]: 121 | Population Apoptotic (%) [10]: 40% | Population Fragmented Nuclei (%) [10]: 12% | Population Healthy Nuclei (%) [10]: 82% | Population Hoechst High Intensity Objects (%) [10]: 2% | Population Membrane Permeable-Phenotype (%) [10]: 9% | Population Mitochondria Different-Phenotype (%) [10]: 9% | Population Mitotic Cells (%) [10]: 60% | Population Normal (%) [10]: 97% | Population Pyknosed Nuclei (%) [10]: 4% | Population Tubulin-Different-Phenotype (%) [10]: 11% | Total Cell Count [10]: 49 | Population Apoptotic (%) [11]: 91% | Population Fragmented Nuclei (%) [11]: 35% | Population Healthy Nuclei (%) [11]: 7% | Population Hoechst High Intensity Objects (%) [11]: 21% | Population Membrane Permeable-Phenotype (%) [11]: 87% | Population Mitochondria Different-Phenotype (%) [11]: 100% | Population Mitotic Cells (%) [11]: 8% | Population Normal (%) [11]: 78% | Population Pyknosed Nuclei (%) [11]: 56% | Population Tubulin-Different-Phenotype (%) [11]: 100% | Total Cell Count [11]: 174 | Population Apoptotic (%) [12]: 89% | Population Fragmented Nuclei (%) [12]: 25% | Population Healthy Nuclei (%) [12]: 5% | Population Hoechst High Intensity Objects (%) [12]: 25% | Population Membrane Permeable-Phenotype (%) [12]: 75% | Population Mitotic Cells (%) [12]: 10% | Population Normal (%) [12]: 74% | Population Pyknosed Nuclei (%) [12]: 68% | Total Cell Count [12]: 120
